Consider 40 compounds from ChEMBL document CHEMBL1123488, “Agents for the treatment of brain edema. 2. [(2,3,9,9a-Tetrahydro-3-oxo-9a-substituted-1H-fluoren-7-yl)oxy]+ ++alkanoi c acids and some of their analogues” (J Med Chem, 1986).

The species named for one data set is Felis catus. In words: In vitro concentration required for 50% inhibition of swelling of cat cerebrocortical slices. The class given is functional. The settings on record: read-out: I50. The method in brief: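 Cat cortical slices were weighed and incubated 60 min at 22 °C in 27 mM K+ medium, with HCO3- added for the last 40 min and inhibitor present throughout. Swelling = (final − initial wet weight)/initial wet weight × 100. The HCO3−-dependent increment was taken as the target. I50 is the molarity giving 50% inhibition, read from the concentration–response curve.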

The nature of data set [1]: Dissociation constant (pKa) (determined in 30% EtOH). It counts as physicochemical.
Data set [2] can be described thus: % distribution in octanol versus pH7.4 buffer. It counts as physicochemical. Particulars: pH 7.4.

Broadly, the pKa is the negative logarithm of the acid dissociation constant. A lower pKa goes with a stronger acid or weaker base. For the compound `CCC12CCC(=O)C=C1c1c(cc(OCC(=O)OCCN3CCOCC3)c(Cl)c1Cl)C2` (configuration not stated), the IC50 in the data set listed under Felis catus (Felis catus) was > 10 nM. Further, the pKa in data set [1] stood at 5.08. Besides, the Distribution in data set [2] turned out to be 98.6%.
The like results for `CCCC12CCC(=O)C=C1c1c(cc(OCC(=O)NCCN(C)C)c(Cl)c1Cl)C2` (configuration not stated) were, in that order, > 1000 nM, 7.7 and 99.7%.
The matching figures for `CCCC12CC(=O)C=C1c1c(cc(OCC(=O)O)c(Cl)c1Cl)C2` (configuration not stated): 100 nM, 3.84 and 88%.
The matching figures for `CCC12CCC(=O)C=C1c1c(cc(OCc3nn[nH]n3)c(Cl)c1Cl)C2` (configuration not stated): > 100 nM, 3.72 and 95%.
On to `CCCC12CCC(=O)C=C1c1c(cc(OCC(=O)NN(C)C)c(Cl)c1Cl)C2` (configuration not stated), for which the IC50 in the data set filed under Felis catus (Felis catus) was > 100 nM. The pKa in data set [1] is 3.9. In data set [2], this compound returned a Distribution of 99.7%.
Regarding `CC(C)C12CCC(=O)C=C1c1c(cc(OCC(=O)O)c(Cl)c1Cl)C2` (configuration not stated), in the data set filed under Felis catus (Felis catus), the IC50 was > 100 nM. The pKa in data set [1] is 3.83. The Distribution in data set [2] stood at 89%.
On to `C=CC12CCC(=O)C=C1c1c(cc(OCC(=O)O)c(Cl)c1Cl)C2` (configuration not stated), for which the IC50 in the data set filed under Felis catus (Felis catus) was > 10 nM. For the same compound, in data set [1], the pKa came to 3.5. Moreover, the Distribution in data set [2] was 70%.
On to `CCC12CCC(=O)C=C1c1c(cc(OCC(=O)OCc3cccnc3)c(Cl)c1Cl)C2` (configuration not stated), for which the IC50 in the data set listed under Felis catus (Felis catus) is 0.1 nM. In addition, the pKa in data set [1] is 3.32. Further, in data set [2], the Distribution is listed as > 99.9%.
For the compound `CCC12CCC(=O)C=C1c1c(cc(OCC(=O)OCC(C)=O)c(Cl)c1Cl)C2` (configuration not stated), the IC50 in the data set filed under Felis catus (Felis catus) was 1 nM. The Distribution in data set [2] is > 99.9%.
Take `CCCC12CCC(=O)C=C1c1c(cc(OCC(=O)O)c(C)c1C)C2` (configuration not stated): the IC50 in the data set filed under Felis catus (Felis catus) amounted to 100 nM. For the same compound, in data set [1], the pKa is 4.3. In data set [2], the Distribution turned out to be 49%.
For `CCC12C=CC(=O)C=C1c1c(cc(OCC(=O)O)c(Cl)c1Cl)C2` (configuration not stated), in the data set filed under Felis catus (Felis catus), the IC50 is > 10 nM. In addition, the pKa in data set [1] stood at 3.7. Moreover, the Distribution in data set [2] is 79%.
The matching figures for `CCCC12CCC(=O)C=C1c1ccc(OCC(=O)O)cc1C2` (configuration not stated): 50 nM, 4.05 and 49%.
The like results for `CCCC12CCC(=O)C=C1c1c(cc(OCCCC(=O)O)c(Cl)c1Cl)C2` (configuration not stated) were, in that order, 3 nM, 3.7 and 99.8%.
The like results for `CCCC12CCC(=O)C(C)=C1c1c(cc(OCC(=O)O)c(Cl)c1Cl)C2` (configuration not stated) were, in that order, > 100 nM, 3.5 and 98%.
Turning to `CCCCC12CCC(=O)C=C1c1c(cc(OCC(=O)O)c(Cl)c1Cl)C2` (configuration not stated), the IC50 in the data set filed under Felis catus (Felis catus) was > 10 nM. This compound also returned a pKa in data set [1] of 3.5. Further, the Distribution in data set [2] is reported as 98%.
As for `CCC12CCC(=O)C=C1c1c(cc(OCC(=O)OCC3COC(C)(C)O3)c(Cl)c1Cl)C2` (configuration not stated), in the data set filed under Felis catus (Felis catus), the IC50 is > 10 nM. Also, in data set [2], the Distribution is on record as 99.9%.
Take `O=C(O)COc1cc2c(c(Cl)c1Cl)C1=CC(=O)CCC1(C1CCCC1)C2` (configuration not stated): the IC50 in the data set filed under Felis catus (Felis catus) was 1 nM. In data set [1], this compound gave a pKa of 3.83. In data set [2], this compound registered a Distribution of 97%.
For `CCCC12CCC(=O)C=C1c1c(cc(OCC(=O)OC)c(Cl)c1Cl)C2` (configuration not stated), the IC50 in the data set listed under Felis catus (Felis catus) was determined as 0.002 nM. Moreover, in data set [2], the Distribution is recorded as > 99.9%.
With `CCC12CCC(=O)C=C1c1c(cc(OCC(=O)OCC3CCC(CO)O3)c(Cl)c1Cl)C2` (configuration not stated), the IC50 in the data set filed under Felis catus (Felis catus) worked out at 1000 nM. In data set [2], this compound yielded a Distribution of 99.7%.
Take `CCC12CCC(=O)C=C1c1c(cc(OCC(=O)OCCCO)c(Cl)c1Cl)C2` (configuration not stated): in the data set listed under Felis catus (Felis catus), the IC50 was found to be 0.7 nM. The Distribution in data set [2] is on record as 99.3%.
Take `CCC12CCC(=O)C=C1c1c(cc(OCCCC(=O)O)c(Cl)c1Cl)C2` (configuration not stated): the IC50 in the data set listed under Felis catus (Felis catus) is > 10000 nM. The compound further yielded a pKa in data set [1] of 3.7. In data set [2], this compound had a Distribution of 99.2%.
For the compound `CCCC12CCC(=O)C=C1c1c(cc(SCC(=O)O)c(Cl)c1Cl)C2` (configuration not stated), the IC50 in the data set filed under Felis catus (Felis catus) was > 1000 nM. In data set [1], this compound displayed a pKa of 4.7. This compound also yielded a Distribution in data set [2] of 99%.
Regarding `CCC12CCC(=O)C=C1c1c(cc(OCC(=O)OC)c(Cl)c1Cl)C2` (configuration not stated), the IC50 in the data set filed under Felis catus (Felis catus) came to 20 nM. This compound displayed a Distribution in data set [2] of 99.5%.
`CC12CCC(=O)C=C1c1c(cc(OCC(=O)O)c(Cl)c1Cl)C2` (configuration not stated): the IC50 in the data set listed under Felis catus (Felis catus) is 10 nM. In addition, the pKa in data set [1] stood at 3.75. This compound displayed a Distribution in data set [2] of 62%.
Take `CCCC12CCC(C(C)=O)=C1c1c(cc(OCC(=O)O)c(Cl)c1Cl)C2` (configuration not stated): the IC50 in the data set listed under Felis catus (Felis catus) is 100 nM. Further, the pKa in data set [1] turned out to be 4.1. Besides, the Distribution in data set [2] came out at 95%.
In the case of `CCC12CCC(=O)C=C1c1c(cc(OCC(=O)O)c(Cl)c1Cl)C2` (single isomer, unassigned; (+)), the IC50 in the data set filed under Felis catus worked out at 10 nM.
Turning to `CCOC(=O)COc1cc2c(c(Cl)c1Cl)C1=CC(=O)CCC1(CC)C2` (single isomer, unassigned; (+)), the IC50 in the data set filed under Felis catus amounted to 0.1 nM. In addition, the Distribution in data set [2] is reported as > 99.9%.
For `CCCC12CCC(=O)C=C1c1c(cc(O)c(Cl)c1Cl)C2` (single isomer, unassigned; (+)), in the data set listed under Felis catus (Felis catus), the IC50 was > 10000 nM. Besides, the pKa in data set [1] came out at 6.18. The compound further showed a Distribution in data set [2] of 11%.
The matching figures for `CCCC12CCC(=O)C=C1c1c(cc(OCC(=O)OC(CC)(CC)C(=O)O)c(Cl)c1Cl)C2` (single isomer, unassigned; (+)): 0.04 nM, 3.4 and > 99.9%.
The like results for `CCCC12CCC(=O)C=C1c1c(cc(OCC(=O)OC(C)(C)C(=O)O)c(Cl)c1Cl)C2` (single isomer, unassigned; (+)) were, in that order, 0.004 nM, 3.8 and 98%.
For `CCCC12CCC(=O)C=C1c1c(cc(OCC(=O)O)c(Cl)c1Cl)C2` (single isomer, unassigned; (-)), the IC50 in the data set listed under Felis catus is 10000 nM.
The same measure, in the same setting: with `CCOC(=O)COc1cc2c(c(Cl)c1Cl)C1=CC(=O)CCC1(CC)C2` (single isomer, unassigned; (-)) the figure was > 10000 nM; with `CCC12CCC(=O)C=C1c1c(cc(OCC(=O)O)c(Cl)c1Cl)C2` (stereo in doubt; 5b), 30 nM.
For the compound `CCCC12CCC(=O)C=C1c1c(cc(OCC(=O)O)c(Cl)c1Cl)C2` (stereo in doubt; 5c), the IC50 in the data set listed under Felis catus came to 0.04 nM. Besides, the pKa in data set [1] is 3.6. In data set [2], this compound registered a Distribution of 93%.
In the case of `CCOC(=O)COc1cc2c(c(Cl)c1Cl)C1=CC(=O)CCC1(CC)C2` (stereo in doubt; 16b-1), in the data set listed under Felis catus, the IC50 worked out at 0.2 nM. Further, the Distribution in data set [2] is reported as > 99.8%.
`CCC12CCC(=O)C=C1c1c(cc(OCC(=O)OCC(=O)O)c(Cl)c1Cl)C2` (stereo in doubt; 16b-8): the IC50 in the data set listed under Felis catus (Felis catus) was determined as 6 nM. In addition, the pKa in data set [1] came out at 3.8. Moreover, the Distribution in data set [2] was found to be 91%.
The matching figures for `CCC12CCC(=O)C=C1c1c(cc(OCC(=O)OC(C)(C)C(=O)O)c(Cl)c1Cl)C2` (stereo in doubt; 16b-9): 1 nM, 3.8 and 95%.
With `CCC12CCC(=O)C=C1c1c(cc(OCC(=O)OCC(=O)O)c(Cl)c1Cl)C2` (stereo in doubt; (+)-16b-8), the IC50 in the data set filed under Felis catus is 3 nM. The Distribution in data set [2] was found to be 83%.
Turning to `CCC12CCC(=O)C=C1c1c(cc(OCC(=O)OC(C)(C)C(=O)O)c(Cl)c1Cl)C2` (stereo in doubt; (+)-16b-9), the IC50 in the data set listed under Felis catus is 0.5 nM. In data set [2], this compound gave a Distribution of 96%.
With `CCC12CCC(=O)C=C1c1c(cc(OCC(=O)O)c(Cl)c1Cl)C2` (stereo in doubt; (-)-5b), in the data set filed under Felis catus, the IC50 came to 30000 nM. Besides, in data set [1], the pKa is 3.6. Moreover, the Distribution in data set [2] amounted to 81%.
